Test results: ChEMBL document CHEMBL1121813, “Dihydrochalcone sweeteners. A study of the atypical temporal phenomena” (1981)

How the values were obtained:
Assay type in all cases: functional
[1] = species on record: Homo sapiens; test: Sour character at a concentration of 250 ppm (mean value)
Method in brief: (§1)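 Trained human sensory panel (Swartz method) tasted dilute aqueous solutions of the compounds, which had to be ≥95 weight percent pure and free of mutagenicity and toxicity. Taste character is reported as the mean value with 2S_m limits. Data deviating excessively at the 95% confidence level were rejected by the t-value method.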

[2] = species on record: Homo sapiens; test: Intensity calculated on a weight basis relative to an 85500 ppm sucrose solution at a concentration of 250 ppm (mean value)
Method in brief: (§2)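 Trained human panel tasted aqueous solutions of purity-checked (≥95 weight percent) compounds cleared for mutagenicity and mouse oral toxicity. Weight-basis intensity I_w = perceived intensity × (85500 ppm sucrose / compound concentration in ppm). The mean is reported with 2S_m limits; data deviating excessively at 95% confidence were rejected by the t-value method.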

[3] = species on record: Homo sapiens; test: Bitter character at a concentration of 250 ppm (mean value)
Method in brief: (§3)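 Trained human panel tasted aqueous solutions. Each judge reported whether there was an aftertaste and its character (sweet, bitter or bitter-sweet). The value is the percentage of judgments reporting a bitter aftertaste.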

[4] = species on record: Homo sapiens; test: Experimentally determined perceived intensity of compound at a concentration of 250 ppm (mean value)
Method in brief: (§4)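 Trained human sensory panel of judges tasted aqueous solutions of the compound. Samples had to be ≥95 weight % pure (HPLC, proton titration, Karl Fischer), non-mutagenic in five Salmonella typhimurium strains with and without microsomal activation, and non-toxic in a single-oral-dose mouse test. Perceived intensity (Ip) was read from time–intensity curves at 4- or 6-s intervals and averaged. Outliers at the 95% level were rejected by t-value. Values reported as mean (2Sm).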

[5] = species on record: Homo sapiens; test: Number of taste judgments per compound
[6] = species on record: Homo sapiens; test: Sweet / Bitter character at a concentration of 250 ppm (mean value); 94/6
[7] = species on record: Homo sapiens; test: Sweet character at a concentration of 250 ppm (mean value); method in brief: as §1
[8] = species on record: Homo sapiens; test: Intensity calculated on a molar basis relative to a 0.25 M sucrose solution at a concentration of 250 ppm (mean value)
Method in brief: (§5)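 Trained human judges tasted aqueous solutions of the test compound; compounds were first required to be ≥95 weight percent pure and free of mutagenicity (five Salmonella typhimurium strains, ± microsomal activation) and of single oral dose mouse toxicity. Molar intensity I_m = perceived intensity × (0.25 M sucrose / compound molar concentration). The mean is reported with 2S_m limits; outliers were rejected at 95% confidence by t-value.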

[9] = species on record: Homo sapiens; test: Salty character at a concentration of 250 ppm (mean value); method in brief: as §1
[10] = species on record: Homo sapiens; test: Other taste character at a concentration of 250 ppm (mean value); method in brief: as §1
[11] = species on record: Homo sapiens; test: Percentage of judgments reporting an aftertaste at a concentration of 250 ppm and character thereof
Method in brief: (§6)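 Trained judges tasted aqueous solutions of the compounds, which had to be ≥95 weight percent pure and to have passed mutagenicity and single oral dose toxicity screening. The value is the percentage of panel judgments reporting an aftertaste. Where given, its character is recorded as sweet, bitter or bitter-sweet.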

[12] = species on record: Homo sapiens; test: Sweet character at a concentration of 501 ppm (mean value)
[13] = species on record: Homo sapiens; test: Experimentally determined perceived intensity of compound at a concentration of 501 ppm (mean value); method in brief: as §4
[14] = species on record: Homo sapiens; test: Percentage of judgments reporting an aftertaste at a concentration of 501 ppm and character thereof
[15] = species on record: Homo sapiens; test: Intensity calculated on a weight basis relative to an 85500 ppm sucrose solution at a concentration of 501 ppm (mean value); method in brief: as §2
[16] = species on record: Homo sapiens; test: Bitter character at a concentration of 501 ppm (mean value); method in brief: as §3
[17] = species on record: Homo sapiens; test: Sour character at a concentration of 501 ppm (mean value)
[18] = species on record: Homo sapiens; test: Sweet / Bitter character at a concentration of 501 ppm (mean value); 0/100
[19] = species on record: Homo sapiens; test: Intensity calculated on a molar basis relative to a 0.25 M sucrose solution at a concentration of 501 ppm (mean value); method in brief: as §5
[20] = species on record: Homo sapiens; test: Salty character at a concentration of 501 ppm (mean value)
[21] = species on record: Homo sapiens; test: Other taste character at a concentration of 501 ppm (mean value); method in brief: as §1
[22] = species on record: Homo sapiens; test: Intensity calculated on a weight basis relative to an 85500 ppm sucrose solution at a concentration of 2000 ppm (mean value); method in brief: as §2
[23] = species on record: Homo sapiens; test: Bitter character at a concentration of 2000 ppm (mean value); method in brief: as §3
[24] = species on record: Homo sapiens; test: Other taste character at a concentration of 2000 ppm (mean value)
Method in brief: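 Trained human panel tasted aqueous solutions of each compound. Aftertaste is scored as the percentage of judgments reporting one, with its character coded sweet (s), bitter (b) or bitter-sweet (bs).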

[25] = species on record: Homo sapiens; test: Experimentally determined perceived intensity of compound at a concentration of 2000 ppm (mean value); method in brief: as §4
[26] = species on record: Homo sapiens; test: Sweet / Bitter character at a concentration of 2000 ppm (mean value); 0/100
[27] = species on record: Homo sapiens; test: Percentage of judgments reporting an aftertaste at a concentration of 2000 ppm and character thereof; method in brief: as §6
[28] = species on record: Homo sapiens; test: Sweet character at a concentration of 2000 ppm (mean value); method in brief: as §1
[29] = species on record: Homo sapiens; test: Intensity calculated on a molar basis relative to a 0.25 M sucrose solution at a concentration of 2000 ppm (mean value); method in brief: as §5
[30] = species on record: Homo sapiens; test: Salty character at a concentration of 2000 ppm (mean value); method in brief: as §1
[31] = species on record: Homo sapiens; test: Sour character at a concentration of 2000 ppm (mean value); method in brief: as §1
[32] = species on record: Homo sapiens; test: Sweet character at a concentration of 54 ppm (mean value)
[33] = species on record: Homo sapiens; test: Experimentally determined perceived intensity of compound at a concentration of 54 ppm (mean value); method in brief: as §4
[34] = species on record: Homo sapiens; test: Percentage of judgments reporting an aftertaste at a concentration of 54 ppm and character thereof
[35] = species on record: Homo sapiens; test: Intensity calculated on a weight basis relative to an 85500 ppm sucrose solution at a concentration of 54 ppm (mean value); method in brief: as §2
[36] = species on record: Homo sapiens; test: Bitter character at a concentration of 54 ppm (mean value); method in brief: as §3
[37] = species on record: Homo sapiens; test: Intensity calculated on a molar basis relative to a 0.25 M sucrose solution at a concentration of 54 ppm (mean value); method in brief: as §5
[38] = species on record: Homo sapiens; test: Sour character at a concentration of 54 ppm (mean value)
[39] = species on record: Homo sapiens; test: Sweet / Bitter character at a concentration of 54 ppm (mean value); 14/86
[40] = species on record: Homo sapiens; test: Salty character at a concentration of 54 ppm (mean value)
[41] = species on record: Homo sapiens; test: Other taste character at a concentration of 54 ppm (mean value); method in brief: as §1

Structure (SMILES): COc1ccc(CCC(=O)c2c(O)cc(OCCNS(=O)(=O)[O-])cc2O)cc1O.[K+]
- Taste character [1]: 0
- IW [2]: 350
- Taste character [3]: 6
- IP [4]: 1.03
- Judgments [5]: 12
- Taste character [6]: 94
- Taste character [7]: 89
- IM [8]: 480
- Taste character [9]: 0
- Taste character [10]: 5
- Judgments [11]: 100

Structure (SMILES): O=C([O-])COc1cc(O)c(C(=O)CCc2ccccc2)c(O)c1.[Na+]
- Taste character [12]: 0
- IP [13]: 0.91
- Judgments [14]: 100
- IW [15]: 160
- Taste character [16]: 79
- Taste character [17]: 0
- Judgments [5]: 12
- Taste character [18]: 0
- IM [19]: 150
- Taste character [20]: 0
- Taste character [21]: 21

Structure (SMILES): CC(=O)c1c(O)cc(OCC(=O)[O-])cc1O.[Na+]
- IW [22]: 10
- Taste character [23]: 100
- Taste character [24]: 0
- IP [25]: 0.25
- Taste character [26]: 0
- Judgments [5]: 1
- Judgments [27]: 0
- Taste character [28]: 0
- IM [29]: 0
- Taste character [30]: 0
- Taste character [31]: 0

Structure (SMILES): COc1ccc(CC(=O)c2c(O)cc(O)cc2O)cc1O
- Taste character [32]: 11
- IP [33]: 0.11
- Judgments [34]: 0
- IW [35]: 170
- Taste character [36]: 70
- IM [37]: 150
- Taste character [38]: 0
- Judgments [5]: 12
- Taste character [39]: 14
- Taste character [40]: 0
- Taste character [41]: 19
